Structures are written as SMILES.

Design in all cases: scale not given: the % may be the effect or the level left
The species named for assay [1] is Rattus norvegicus. Description: Reduction in sterol level in CFE rat […] in serum at 0.1% of diet treated through diet for 6 days relative to control. The format is functional. In outline:
(§1)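 Compound dissolved in methanol-chloroform (1:3 v/v), mixed into ground rat chow at 0.1, 0.05 or 0.025% (w/w), and solvent evaporated; controls received solvent-treated chow. Rats fed ad libitum with water for 6 days, then killed fed and bled. Serum sterols and triglycerides measured by autoanalyzer. Values given as percent of control, mean ± SE; significance by Student's t test.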

The species named for assay [2] is Rattus norvegicus. Description: Reduction in triglyceride level in CFE rat […] in serum at 0.1% of diet treated through diet for 6 days relative to control. The format is functional. In outline:
as §1

For assay [3], the species on record is Rattus norvegicus. Put plainly: Reduction in triglyceride level in CFE rat […] in serum at 0.05% of diet treated through diet for 6 days relative to control. The format is functional. In outline: as §1
The species named for assay [4] is Rattus norvegicus. Description: Reduction in triglyceride level in CFE rat […] at 0.025% of diet treated through diet for 6 days relative to control. The format is functional, Serum. A digest of the protocol: as §1
For assay [5], the species on record is Rattus norvegicus. Put plainly: Reduction in sterol level in CFE rat […] in serum at 0.05% of diet treated through diet for 6 days relative to control. It is filed as functional. In outline: as §1
The species named for assay [6] is Rattus norvegicus. Put plainly: Reduction in sterol level in CFE rat […] at 0.025% of diet treated through diet for 6 days relative to control. The format is functional, Serum. A digest of the protocol:
as §1

As for `CC(C)CCCC(C)CCCC(C)CCOc1ccc(C(=O)O)cc1` (configuration not stated), the Activity in the assay filed under Rattus norvegicus [1] turned out to be 87%; in the assay filed under Rattus norvegicus [2] it was 26%; in the assay filed under Rattus norvegicus [3], 72%; in the assay filed under Rattus norvegicus [4] it was 72%; in the assay filed under Rattus norvegicus [5] it was 73%; in the assay listed under Rattus norvegicus [6], 81%.
With `CCS(=O)(=O)CCCCCCCCCCCCCCCCOc1ccc(C(=O)O)cc1`, the Activity is listed as 89% in the assay listed under Rattus norvegicus [1]; 60% in the assay filed under Rattus norvegicus [2]; 61% in the assay listed under Rattus norvegicus [3]; 70% in the assay filed under Rattus norvegicus [4]; 83% in the assay filed under Rattus norvegicus [5]; 90% in the assay listed under Rattus norvegicus [6].
As for `C=CCCCCCCCC/C=C/CCCOc1ccc(C(=O)O)cc1`, the Activity came out at 74% in the assay filed under Rattus norvegicus [1]; 83% in the assay listed under Rattus norvegicus [2]; 96% in the assay filed under Rattus norvegicus [3]; 83% in the assay filed under Rattus norvegicus [4]; 87% in the assay listed under Rattus norvegicus [5]; 92% in the assay listed under Rattus norvegicus [6].
For `O=C(O)c1ccc(OCCCCCCCCCCCS)cc1`, the Activity stood at 80% in the assay listed under Rattus norvegicus [1]; 44% in the assay listed under Rattus norvegicus [2]; 47% in the assay listed under Rattus norvegicus [3]; 61% in the assay filed under Rattus norvegicus [4]; 74% in the assay listed under Rattus norvegicus [5]; 44% in the assay listed under Rattus norvegicus [6].
For `COC(=O)c1ccc(OCCCCCCCCCCCOS(C)(=O)=O)cc1`, the Activity in the assay filed under Rattus norvegicus [1] was found to be 91%; in the assay filed under Rattus norvegicus [2], 72%; in the assay filed under Rattus norvegicus [3] it was 81%; in the assay filed under Rattus norvegicus [4], 79%; in the assay listed under Rattus norvegicus [5], 105%; in the assay listed under Rattus norvegicus [6], 105%.
`CCCCCCCCCCCC1OC1CCCOc1ccc(C(=O)O)cc1` (configuration not stated): the Activity is 85% in the assay listed under Rattus norvegicus [1]; 55% in the assay filed under Rattus norvegicus [2]; 52% in the assay listed under Rattus norvegicus [3]; 74% in the assay listed under Rattus norvegicus [4]; 85% in the assay filed under Rattus norvegicus [5]; 90% in the assay filed under Rattus norvegicus [6].
For the compound `CCCCCCCCCCCCCC(CC)Oc1ccc(C(=O)O)cc1` (configuration not stated), the Activity in the assay listed under Rattus norvegicus [1] is recorded as 85%; in the assay filed under Rattus norvegicus [2] it was 75%; in the assay listed under Rattus norvegicus [3], 78%; in the assay filed under Rattus norvegicus [4], 83%; in the assay listed under Rattus norvegicus [5], 86%; in the assay listed under Rattus norvegicus [6] it was 82%.
As for `CCOCCCCCCCCCCCOc1ccc(C(=O)O)cc1`, the Activity was found to be 95% in the assay filed under Rattus norvegicus [1]; 63% in the assay filed under Rattus norvegicus [2]; 73% in the assay filed under Rattus norvegicus [3]; 66% in the assay listed under Rattus norvegicus [4]; 109% in the assay listed under Rattus norvegicus [5]; 103% in the assay filed under Rattus norvegicus [6].
As to `O=C(O)c1ccc(OC23CC4CC(CC(C4)C2)C3)cc1`, the Activity came out at 88% in the assay listed under Rattus norvegicus [1]; 85% in the assay filed under Rattus norvegicus [2]; 89% in the assay filed under Rattus norvegicus [3]; 85% in the assay filed under Rattus norvegicus [4]; 87% in the assay listed under Rattus norvegicus [5]; 90% in the assay filed under Rattus norvegicus [6].
For the compound `CCCCCCCC/C=C/CCCCCCCCOc1ccc(C(=O)OC)cc1`, the Activity in the assay filed under Rattus norvegicus [1] was determined as 104%; in the assay filed under Rattus norvegicus [2] it was 46%; in the assay listed under Rattus norvegicus [3], 86%; in the assay filed under Rattus norvegicus [4], 73%; in the assay filed under Rattus norvegicus [5] it was 102%; in the assay listed under Rattus norvegicus [6], 102%.
Take `CCCCCCCCCCCC(=O)CCOc1ccc(C(=O)O)cc1`: the Activity in the assay filed under Rattus norvegicus [1] came to 92%; in the assay listed under Rattus norvegicus [2] it was 74%; in the assay listed under Rattus norvegicus [3], 75%; in the assay filed under Rattus norvegicus [4], 84%; in the assay listed under Rattus norvegicus [5] it was 89%; in the assay listed under Rattus norvegicus [6] it was 89%.
Take `COC(=O)c1ccc(OCCCCCCCCCCCO)cc1`: the Activity was found to be 92% in the assay filed under Rattus norvegicus [1]; 72% in the assay listed under Rattus norvegicus [2]; 86% in the assay filed under Rattus norvegicus [3]; 140% in the assay listed under Rattus norvegicus [4]; 94% in the assay listed under Rattus norvegicus [5]; 94% in the assay listed under Rattus norvegicus [6].
As for `O=C(O)c1ccc(OCCCCCCCCCCCSCc2ccccc2)cc1`, the Activity in the assay filed under Rattus norvegicus [1] came to 77%; in the assay listed under Rattus norvegicus [2] it was 41%; in the assay filed under Rattus norvegicus [3], 55%; in the assay filed under Rattus norvegicus [4], 71%; in the assay filed under Rattus norvegicus [5], 75%; in the assay filed under Rattus norvegicus [6] it was 88%.
With `CCCCCCCCCCCCCCCCOc1ccc(C(=O)OC2CCN(C)CC2)cc1`, the Activity worked out at 96% in the assay filed under Rattus norvegicus [1]; 117% in the assay filed under Rattus norvegicus [2]; 110% in the assay listed under Rattus norvegicus [3]; 100% in the assay filed under Rattus norvegicus [4]; 87% in the assay filed under Rattus norvegicus [5]; 85% in the assay listed under Rattus norvegicus [6].
Take `COCCCCCCCCCCCOc1ccc(C(=O)O)cc1`: the Activity was determined as 97% in the assay filed under Rattus norvegicus [1]; 64% in the assay filed under Rattus norvegicus [2]; 53% in the assay listed under Rattus norvegicus [3]; 80% in the assay listed under Rattus norvegicus [4]; 90% in the assay listed under Rattus norvegicus [5]; 79% in the assay listed under Rattus norvegicus [6].
Take `CCCCCCCCCCCCC(C)(C)Oc1ccc(C(=O)O)cc1`: the Activity came to 97% in the assay listed under Rattus norvegicus [1]; 87% in the assay listed under Rattus norvegicus [2]; 79% in the assay listed under Rattus norvegicus [3]; 77% in the assay filed under Rattus norvegicus [4]; 90% in the assay listed under Rattus norvegicus [5]; 100% in the assay listed under Rattus norvegicus [6].
For the compound `CCCCCCCCCCC/C=C/CCCOc1ccc(C(=O)OC)cc1`, the Activity in the assay listed under Rattus norvegicus [1] is on record as 75%; in the assay listed under Rattus norvegicus [2], 68%; in the assay listed under Rattus norvegicus [3], 57%; in the assay filed under Rattus norvegicus [4], 72%; in the assay listed under Rattus norvegicus [5], 73%; in the assay filed under Rattus norvegicus [6] it was 68%.
In the case of `CCCCNCCCCCCCCCCCOc1ccc(C(=O)OC)cc1.Cl`, the Activity in the assay filed under Rattus norvegicus [1] is on record as 89%; in the assay listed under Rattus norvegicus [2], 66%; in the assay listed under Rattus norvegicus [3], 71%; in the assay filed under Rattus norvegicus [4], 87%; in the assay listed under Rattus norvegicus [5], 96%; in the assay filed under Rattus norvegicus [6] it was 100%.
In the case of `CCCCCCCCCCCCCCCCOc1c(I)cc(C(=O)O)cc1I`, the Activity in the assay listed under Rattus norvegicus [1] worked out at 93%; in the assay filed under Rattus norvegicus [2], 105%; in the assay listed under Rattus norvegicus [3], 86%; in the assay listed under Rattus norvegicus [4] it was 96%; in the assay listed under Rattus norvegicus [5] it was 85%; in the assay filed under Rattus norvegicus [6] it was 94%.
On to `CCCCNCCCCCCCCCCCOc1ccc(C(=O)O)cc1`, for which the Activity is reported as 100% in the assay listed under Rattus norvegicus [1]; 100% in the assay listed under Rattus norvegicus [2]; 103% in the assay listed under Rattus norvegicus [3]; 119% in the assay filed under Rattus norvegicus [4]; 104% in the assay filed under Rattus norvegicus [5]; 98% in the assay listed under Rattus norvegicus [6].
For `O=C(O)c1ccc(OC(=O)C2C3CC4CC(C3)CC2C4)cc1` (configuration not stated), the Activity in the assay listed under Rattus norvegicus [1] is 92%; in the assay listed under Rattus norvegicus [2] it was 113%; in the assay filed under Rattus norvegicus [3], 101%; in the assay filed under Rattus norvegicus [4], 90%; in the assay listed under Rattus norvegicus [5] it was 99%; in the assay filed under Rattus norvegicus [6], 93%.
As for `CCCCCCCCCCCC(=O)CCOc1ccc(C(=O)OC)cc1`, the Activity in the assay listed under Rattus norvegicus [1] amounted to 81%; in the assay filed under Rattus norvegicus [2] it was 61%; in the assay listed under Rattus norvegicus [3], 61%; in the assay filed under Rattus norvegicus [4], 78%; in the assay listed under Rattus norvegicus [5] it was 93%; in the assay filed under Rattus norvegicus [6] it was 100%.
Take `CCCCCCCCCCCC(CCOc1ccc(C(=O)O)cc1)SCC` (configuration not stated): the Activity in the assay filed under Rattus norvegicus [1] is given as 83%; in the assay listed under Rattus norvegicus [2], 44%; in the assay listed under Rattus norvegicus [3], 74%; in the assay listed under Rattus norvegicus [4], 68%; in the assay filed under Rattus norvegicus [5], 93%; in the assay listed under Rattus norvegicus [6], 95%.
For `O=C(O)c1ccc(OCCCCCCCCCCCCCCCS)cc1`, the Activity in the assay listed under Rattus norvegicus [1] is recorded as 82%; in the assay filed under Rattus norvegicus [2], 40%; in the assay listed under Rattus norvegicus [3] it was 42%; in the assay listed under Rattus norvegicus [4], 56%; in the assay listed under Rattus norvegicus [5] it was 81%; in the assay filed under Rattus norvegicus [6], 100%.
For the compound `O=C(O)c1ccc(OC2C3CC4CC(C3)CC2C4)cc1` (configuration not stated), the Activity in the assay listed under Rattus norvegicus [1] was determined as 96%; in the assay filed under Rattus norvegicus [2] it was 88%; in the assay filed under Rattus norvegicus [3], 82%; in the assay filed under Rattus norvegicus [4] it was 79%; in the assay listed under Rattus norvegicus [5], 92%; in the assay listed under Rattus norvegicus [6] it was 88%.
As for `CCCCCCCCCCCC(CCOc1ccc(C(=O)O)cc1)SCc1ccccc1` (configuration not stated), the Activity in the assay filed under Rattus norvegicus [1] turned out to be 92%; in the assay filed under Rattus norvegicus [2], 69%; in the assay filed under Rattus norvegicus [3], 79%; in the assay listed under Rattus norvegicus [4], 92%; in the assay listed under Rattus norvegicus [5], 100%; in the assay filed under Rattus norvegicus [6], 109%.
For the compound `CCCCCCCCCCCCC/C=C\COc1ccc(C(=O)OC)cc1`, the Activity was found to be 82% in the assay filed under Rattus norvegicus [1]; 89% in the assay filed under Rattus norvegicus [2]; 83% in the assay listed under Rattus norvegicus [3]; 96% in the assay listed under Rattus norvegicus [4]; 83% in the assay listed under Rattus norvegicus [5]; 89% in the assay filed under Rattus norvegicus [6].
For the compound `COC(=O)c1ccc(OCC(=O)C23CC4CC(CC(C4)C2)C3)cc1`, the Activity in the assay listed under Rattus norvegicus [1] is reported as 89%; in the assay filed under Rattus norvegicus [2], 100%; in the assay listed under Rattus norvegicus [3], 82%; in the assay filed under Rattus norvegicus [4], 88%; in the assay filed under Rattus norvegicus [5], 96%; in the assay listed under Rattus norvegicus [6], 97%.
With `CCCCCCCCCCCCCCCCOc1ccc(C(=O)O)cc1Cl`, the Activity turned out to be 103% in the assay filed under Rattus norvegicus [1]; 75% in the assay filed under Rattus norvegicus [2]; 87% in the assay filed under Rattus norvegicus [3]; 69% in the assay listed under Rattus norvegicus [4]; 97% in the assay listed under Rattus norvegicus [5]; 108% in the assay filed under Rattus norvegicus [6].
For the compound `CCCCCCCCCCCCCCC(C)(CC)Oc1ccc(C(=O)O)cc1` (configuration not stated), the Activity in the assay filed under Rattus norvegicus [1] worked out at 102%; in the assay filed under Rattus norvegicus [2], 94%; in the assay filed under Rattus norvegicus [4], 94%; in the assay filed under Rattus norvegicus [6], 100%.
For the compound `CCCCCCCCCCCC(O)C(O)CCCOc1ccc(C(=O)O)cc1` (configuration not stated), the Activity in the assay listed under Rattus norvegicus [1] turned out to be 83%; in the assay filed under Rattus norvegicus [2], 55%; in the assay listed under Rattus norvegicus [3], 60%; in the assay listed under Rattus norvegicus [5], 86%.

For the origin of these results see ChEMBL document CHEMBL3272177, “Hypolipidemic alkoxybenzoic acids” (1976).
